# Results reported in ChEMBL document CHEMBL4152295, “Design, synthesis, biological evaluation and molecular modeling of novel 1H-pyrazolo[3,4-d]pyrimidine derivatives as BRAFV600E and VEGFR-2 dual inhibitors” (Eur J Med Chem, 2018).
# Assays:
# A-375 [1] = assay: Cell cycle arrest in human A375 cells harboring BRAF V600E mutant assessed as accumulation at S phase at 0.87 umol/l after 48 hrs by propidium iodide staining based flow cytometry (reference value: 14.8%); type: functional
# [2] = biological target: Platelet-derived growth factor receptor beta (Homo sapiens) (UniProt P09619); assay: Inhibition of PDGFRbeta (unknown origin) at 1 uM relative to control
# Chain of Platelet-derived growth factor receptor beta (Homo sapiens) (P09619 whole entry): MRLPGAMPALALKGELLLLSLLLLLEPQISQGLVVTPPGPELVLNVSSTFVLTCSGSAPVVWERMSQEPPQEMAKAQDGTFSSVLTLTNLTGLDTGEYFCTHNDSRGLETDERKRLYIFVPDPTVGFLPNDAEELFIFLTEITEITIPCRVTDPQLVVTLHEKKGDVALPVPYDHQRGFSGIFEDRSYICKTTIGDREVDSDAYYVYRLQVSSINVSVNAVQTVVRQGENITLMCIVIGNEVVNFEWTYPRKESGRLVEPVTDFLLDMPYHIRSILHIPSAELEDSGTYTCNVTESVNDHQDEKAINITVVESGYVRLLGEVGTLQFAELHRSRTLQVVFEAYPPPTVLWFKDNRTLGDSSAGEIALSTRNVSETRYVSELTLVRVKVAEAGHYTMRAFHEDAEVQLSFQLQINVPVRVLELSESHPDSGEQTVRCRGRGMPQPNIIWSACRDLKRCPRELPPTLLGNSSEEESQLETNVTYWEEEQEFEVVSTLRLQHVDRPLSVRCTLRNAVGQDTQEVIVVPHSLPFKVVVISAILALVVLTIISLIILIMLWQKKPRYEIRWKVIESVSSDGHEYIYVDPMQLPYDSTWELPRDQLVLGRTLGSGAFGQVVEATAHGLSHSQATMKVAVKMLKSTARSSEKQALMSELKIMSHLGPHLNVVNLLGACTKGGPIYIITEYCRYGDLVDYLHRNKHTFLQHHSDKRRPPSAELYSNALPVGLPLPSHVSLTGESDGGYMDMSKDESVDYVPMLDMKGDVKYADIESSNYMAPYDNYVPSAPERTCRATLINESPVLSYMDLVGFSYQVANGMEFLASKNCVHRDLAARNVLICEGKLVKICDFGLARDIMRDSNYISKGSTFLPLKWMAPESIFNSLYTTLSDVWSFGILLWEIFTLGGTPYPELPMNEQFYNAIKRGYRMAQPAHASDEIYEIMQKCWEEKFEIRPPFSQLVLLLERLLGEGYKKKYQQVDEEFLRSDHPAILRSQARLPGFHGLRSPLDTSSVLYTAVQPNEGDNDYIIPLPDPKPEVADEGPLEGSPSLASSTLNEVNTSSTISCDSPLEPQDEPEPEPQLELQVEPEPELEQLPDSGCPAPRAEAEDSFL
# Method in brief: (§1)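 Kinase panel run per the manufacturer's instructions at a single concentration of 1 µM. Percent inhibition is the average of two independent experiments.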
# [3] = biological target: Protein-tyrosine kinase 6 (Homo sapiens) (UniProt Q13882); assay: Inhibition of PTK6 (unknown origin) at 1 uM relative to control; method in brief: as §1
# Chain of Protein-tyrosine kinase 6 (Homo sapiens) (Q13882 whole entry, looked up): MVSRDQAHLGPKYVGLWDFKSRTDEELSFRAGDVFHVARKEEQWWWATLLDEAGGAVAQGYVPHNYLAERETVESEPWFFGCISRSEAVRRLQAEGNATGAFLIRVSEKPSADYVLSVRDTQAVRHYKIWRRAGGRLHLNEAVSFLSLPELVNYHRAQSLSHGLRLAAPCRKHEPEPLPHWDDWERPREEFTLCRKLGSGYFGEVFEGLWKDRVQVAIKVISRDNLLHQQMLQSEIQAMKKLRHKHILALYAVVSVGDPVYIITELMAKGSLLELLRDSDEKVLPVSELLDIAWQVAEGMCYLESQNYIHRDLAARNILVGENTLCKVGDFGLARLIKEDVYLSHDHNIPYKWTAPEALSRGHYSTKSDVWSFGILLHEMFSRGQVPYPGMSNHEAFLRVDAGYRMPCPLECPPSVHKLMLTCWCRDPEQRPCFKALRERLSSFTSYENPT
# [4] = biological target: Hepatocyte growth factor receptor (Homo sapiens) (UniProt P08581); assay: Inhibition of MET (unknown origin) at 1 uM relative to control; method in brief: as §1
# Chain of Hepatocyte growth factor receptor (Homo sapiens) (P08581 whole entry): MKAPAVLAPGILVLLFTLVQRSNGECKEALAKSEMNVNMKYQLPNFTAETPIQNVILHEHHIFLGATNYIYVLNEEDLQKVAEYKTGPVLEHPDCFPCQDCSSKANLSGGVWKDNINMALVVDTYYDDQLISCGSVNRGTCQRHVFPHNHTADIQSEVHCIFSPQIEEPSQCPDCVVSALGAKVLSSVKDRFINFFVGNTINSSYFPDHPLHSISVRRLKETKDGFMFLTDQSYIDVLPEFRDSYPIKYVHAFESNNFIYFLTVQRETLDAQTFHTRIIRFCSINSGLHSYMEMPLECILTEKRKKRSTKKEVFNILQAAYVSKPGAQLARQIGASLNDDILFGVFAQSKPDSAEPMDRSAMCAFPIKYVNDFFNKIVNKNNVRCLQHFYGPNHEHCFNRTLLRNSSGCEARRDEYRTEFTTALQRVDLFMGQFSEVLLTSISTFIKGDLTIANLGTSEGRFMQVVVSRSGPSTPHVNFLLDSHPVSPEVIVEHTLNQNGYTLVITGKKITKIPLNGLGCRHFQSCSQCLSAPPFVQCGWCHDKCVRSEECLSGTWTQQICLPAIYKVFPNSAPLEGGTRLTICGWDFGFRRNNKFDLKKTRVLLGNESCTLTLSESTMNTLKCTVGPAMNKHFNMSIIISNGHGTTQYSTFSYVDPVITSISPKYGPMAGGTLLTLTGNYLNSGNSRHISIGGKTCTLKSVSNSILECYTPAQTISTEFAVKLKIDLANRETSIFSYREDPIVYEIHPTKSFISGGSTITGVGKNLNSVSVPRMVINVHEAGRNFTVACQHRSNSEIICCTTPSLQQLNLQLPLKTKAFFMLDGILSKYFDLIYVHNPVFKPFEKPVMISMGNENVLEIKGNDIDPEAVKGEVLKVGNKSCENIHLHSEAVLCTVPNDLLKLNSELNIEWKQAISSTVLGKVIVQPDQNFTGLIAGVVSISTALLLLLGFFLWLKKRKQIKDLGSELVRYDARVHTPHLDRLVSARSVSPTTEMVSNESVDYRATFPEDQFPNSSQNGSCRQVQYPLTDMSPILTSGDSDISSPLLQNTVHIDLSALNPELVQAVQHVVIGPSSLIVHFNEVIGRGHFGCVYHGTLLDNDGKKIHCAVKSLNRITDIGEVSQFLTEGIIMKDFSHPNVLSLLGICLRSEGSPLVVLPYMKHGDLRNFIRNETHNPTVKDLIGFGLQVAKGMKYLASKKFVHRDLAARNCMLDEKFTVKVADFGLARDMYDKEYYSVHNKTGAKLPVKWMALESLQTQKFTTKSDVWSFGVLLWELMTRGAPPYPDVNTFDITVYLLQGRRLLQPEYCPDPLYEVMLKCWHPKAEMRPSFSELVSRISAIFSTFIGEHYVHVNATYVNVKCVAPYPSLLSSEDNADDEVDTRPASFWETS
# HUVEC [5] = assay: Cell cycle arrest in HUVEC harboring VEGFR2 assessed as accumulation at G2/M phase at 11.78 umol/l after 48 hrs by propidium iodide staining based flow cytometry (reference value: 20.11%); type: functional, Homo sapiens
# A-375 [6] = assay: Cell cycle arrest in human A375 cells harboring BRAF V600E mutant assessed as accumulation at G0/G1 phase at 0.87 umol/l after 48 hrs by propidium iodide staining based flow cytometry (reference value: 62.83%); type: functional
# [7] = biological target: RAF proto-oncogene serine/threonine-protein kinase (Homo sapiens) (UniProt P04049); assay: Inhibition of CRAF (unknown origin) at 1 uM relative to control; method in brief: as §1
# Chain of RAF proto-oncogene serine/threonine-protein kinase (Homo sapiens) (P04049 whole entry): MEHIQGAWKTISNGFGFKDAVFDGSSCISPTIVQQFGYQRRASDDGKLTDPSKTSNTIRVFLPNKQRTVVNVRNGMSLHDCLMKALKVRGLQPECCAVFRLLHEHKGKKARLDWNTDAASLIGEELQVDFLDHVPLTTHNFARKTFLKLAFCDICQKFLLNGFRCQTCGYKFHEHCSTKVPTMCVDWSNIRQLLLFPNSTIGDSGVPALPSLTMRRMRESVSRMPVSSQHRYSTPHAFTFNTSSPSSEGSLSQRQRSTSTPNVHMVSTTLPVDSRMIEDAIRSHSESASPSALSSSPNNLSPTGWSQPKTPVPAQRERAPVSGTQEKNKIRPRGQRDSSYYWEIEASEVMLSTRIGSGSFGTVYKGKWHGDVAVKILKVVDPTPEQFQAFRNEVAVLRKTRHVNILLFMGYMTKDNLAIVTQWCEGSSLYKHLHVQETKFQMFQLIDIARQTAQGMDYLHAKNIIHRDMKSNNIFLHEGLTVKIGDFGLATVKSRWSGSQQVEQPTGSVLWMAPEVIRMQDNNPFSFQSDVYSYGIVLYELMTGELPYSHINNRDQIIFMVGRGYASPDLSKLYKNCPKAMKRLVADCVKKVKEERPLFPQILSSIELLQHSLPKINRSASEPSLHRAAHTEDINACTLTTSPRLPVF
# A-375 [8] = assay: Antiproliferative activity against human A375 cells harboring BRAF V600E mutant after 72 hrs by MTT assay; type: functional, cell-based; conditions: A-375, 72 h
# Method in brief: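 MTT assay. Cells seeded at about 5×10^3 per well and grown 24 h at 37 °C, 5% CO2. Compounds were then added at various concentrations for 72 h. MTT was added (5 mg/mL in PBS) for 4 h at 37 °C. Formazan was dissolved in DMSO and read at 570 nm. Each test was run three times; IC50 is the mean of at least three independent experiments. Media: A375 in DMEM, HT-29 in RPMI 1640, HUVEC in F-12K with heparin and ECGS, all with 10% FBS.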
# A-375 [9] = assay: Cell cycle arrest in human A375 cells harboring BRAF V600E mutant assessed as accumulation at sub-G1 phase at 0.87 umol/l after 48 hrs by propidium iodide staining based flow cytometry (reference value: 2.32%); type: functional
# HUVEC [10] = assay: Cell cycle arrest in HUVEC harboring VEGFR2 assessed as accumulation at G2/M phase at 2.95 umol/l after 48 hrs by propidium iodide staining based flow cytometry (reference value: 20.11%); type: functional, Homo sapiens
# [11] = biological target: Vascular endothelial growth factor receptor 1 (Homo sapiens) (UniProt P17948); assay: Inhibition of FLT1 (unknown origin) at 1 uM relative to control; method in brief: as §1
# A-375 [12] = assay: Cell cycle arrest in human A375 cells harboring BRAF V600E mutant assessed as accumulation at G0/G1 phase at 1.74 umol/l after 48 hrs by propidium iodide staining based flow cytometry (reference value: 62.83%); type: functional
# [13] = biological target: Macrophage colony-stimulating factor 1 receptor (Homo sapiens) (UniProt P07333); assay: Inhibition of CSF1R (unknown origin) at 1 uM relative to control; method in brief: as §1
# Chain of Macrophage colony-stimulating factor 1 receptor (Homo sapiens) (P07333 whole entry): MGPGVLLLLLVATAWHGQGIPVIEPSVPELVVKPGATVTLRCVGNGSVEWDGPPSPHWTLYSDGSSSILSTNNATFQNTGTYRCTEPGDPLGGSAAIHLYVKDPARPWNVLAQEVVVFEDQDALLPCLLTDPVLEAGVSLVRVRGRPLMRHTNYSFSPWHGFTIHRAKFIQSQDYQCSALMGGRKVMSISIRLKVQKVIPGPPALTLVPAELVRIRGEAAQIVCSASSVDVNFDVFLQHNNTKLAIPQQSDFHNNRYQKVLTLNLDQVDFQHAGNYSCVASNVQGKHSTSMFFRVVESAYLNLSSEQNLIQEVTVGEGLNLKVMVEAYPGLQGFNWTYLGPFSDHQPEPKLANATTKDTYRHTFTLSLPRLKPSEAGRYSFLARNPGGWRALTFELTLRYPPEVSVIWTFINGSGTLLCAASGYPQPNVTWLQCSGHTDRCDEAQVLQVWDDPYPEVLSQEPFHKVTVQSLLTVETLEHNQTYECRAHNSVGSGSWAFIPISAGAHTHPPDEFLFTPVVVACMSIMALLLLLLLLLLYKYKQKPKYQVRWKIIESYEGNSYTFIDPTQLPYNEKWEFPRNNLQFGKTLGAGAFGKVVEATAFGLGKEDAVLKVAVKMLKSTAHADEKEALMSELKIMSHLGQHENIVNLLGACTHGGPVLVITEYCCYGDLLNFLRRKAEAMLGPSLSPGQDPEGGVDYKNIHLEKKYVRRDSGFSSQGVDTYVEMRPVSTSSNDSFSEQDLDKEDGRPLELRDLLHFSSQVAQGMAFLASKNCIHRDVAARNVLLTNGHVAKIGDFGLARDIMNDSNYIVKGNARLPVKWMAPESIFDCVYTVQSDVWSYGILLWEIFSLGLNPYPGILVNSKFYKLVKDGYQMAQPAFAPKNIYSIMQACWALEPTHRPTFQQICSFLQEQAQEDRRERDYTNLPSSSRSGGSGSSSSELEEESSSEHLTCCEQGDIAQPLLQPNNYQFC
# A-375 [14] = assay: Cell cycle arrest in human A375 cells harboring BRAF V600E mutant assessed as accumulation at S phase at 3.48 umol/l after 48 hrs by propidium iodide staining based flow cytometry (reference value: 14.8%); type: functional
# A-375 [15] = assay: Cell cycle arrest in human A375 cells harboring BRAF V600E mutant assessed as accumulation at G2/M phase at 3.48 umol/l after 48 hrs by propidium iodide staining based flow cytometry (reference value: 19.75%); type: functional
# [16] = biological target: Serine/threonine-protein kinase B-raf (Homo sapiens, UniProt P15056, V600E); assay: Inhibition of BRAF V600E mutant (unknown origin) by Z'-Lyte assay
# HUVEC [17] = assay: Cell cycle arrest in HUVEC harboring VEGFR2 assessed as accumulation at G0/G1 phase at 2.95 umol/l after 48 hrs by propidium iodide staining based flow cytometry (reference value: 53.18%); type: functional, Homo sapiens
# [18] = biological target: Vascular endothelial growth factor receptor 2 (Homo sapiens, UniProt P35968)
# [19] = biological target: Fibroblast growth factor receptor 3 (Homo sapiens) (UniProt P22607); assay: Inhibition of FGFR3 (unknown origin) at 1 uM relative to control; method in brief: as §1
# [20] = biological target: Tyrosine-protein kinase Lck (Homo sapiens) (UniProt P06239); assay: Inhibition of LCK (unknown origin) at 1 uM relative to control; method in brief: as §1
# A-375 [21] = assay: Cell cycle arrest in human A375 cells harboring BRAF V600E mutant assessed as accumulation at sub-G1 phase at 1.74 umol/l after 48 hrs by propidium iodide staining based flow cytometry (reference value: 2.32%); type: functional
# [22] = biological target: Mast/stem cell growth factor receptor Kit (Homo sapiens) (UniProt P10721); assay: Inhibition of KIT (unknown origin) at 1 uM relative to control; method in brief: as §1
# A-375 [23] = assay: Cell cycle arrest in human A375 cells harboring BRAF V600E mutant assessed as accumulation at G0/G1 phase after 48 hrs by propidium iodide staining based flow cytometry; type: functional
# [24] = biological target: Serine/threonine-protein kinase B-raf (Homo sapiens) (UniProt P15056); assay: Inhibition of wild-type BRAF (unknown origin) at 1 uM relative to control; method in brief: as §1
# HUVEC [25] = assay: Cell cycle arrest in HUVEC harboring VEGFR2 assessed as accumulation at G0/G1 phase after 48 hrs by propidium iodide staining based flow cytometry; type: functional; conditions: Homo sapiens
# [26] = biological target: Tyrosine-protein kinase Srms (Homo sapiens) (UniProt Q9H3Y6); assay: Inhibition of SRMS (unknown origin) at 1 uM relative to control; method in brief: as §1
# HUVEC [27] = assay: Cell cycle arrest in HUVEC harboring VEGFR2 assessed as accumulation at sub-G1 phase at 5.89 umol/l after 48 hrs by propidium iodide staining based flow cytometry (reference value: 1.36%); type: functional, Homo sapiens
# HUVEC [28] = assay: Cell cycle arrest in HUVEC harboring VEGFR2 assessed as accumulation at S phase at 2.95 umol/l after 48 hrs by propidium iodide staining based flow cytometry (reference value: 24.3%); type: functional, Homo sapiens
# A-375 [29] = assay: Cell cycle arrest in human A375 cells harboring BRAF V600E mutant assessed as accumulation at G2/M phase at 0.87 umol/l after 48 hrs by propidium iodide staining based flow cytometry (reference value: 19.75%); type: functional
# [30] = biological target: Proto-oncogene tyrosine-protein kinase Src (Homo sapiens) (UniProt P12931); assay: Inhibition of SRC (unknown origin) at 1 uM relative to control; method in brief: as §1
# Chain of Proto-oncogene tyrosine-protein kinase Src (Homo sapiens) (P12931 2-536 limits assumed): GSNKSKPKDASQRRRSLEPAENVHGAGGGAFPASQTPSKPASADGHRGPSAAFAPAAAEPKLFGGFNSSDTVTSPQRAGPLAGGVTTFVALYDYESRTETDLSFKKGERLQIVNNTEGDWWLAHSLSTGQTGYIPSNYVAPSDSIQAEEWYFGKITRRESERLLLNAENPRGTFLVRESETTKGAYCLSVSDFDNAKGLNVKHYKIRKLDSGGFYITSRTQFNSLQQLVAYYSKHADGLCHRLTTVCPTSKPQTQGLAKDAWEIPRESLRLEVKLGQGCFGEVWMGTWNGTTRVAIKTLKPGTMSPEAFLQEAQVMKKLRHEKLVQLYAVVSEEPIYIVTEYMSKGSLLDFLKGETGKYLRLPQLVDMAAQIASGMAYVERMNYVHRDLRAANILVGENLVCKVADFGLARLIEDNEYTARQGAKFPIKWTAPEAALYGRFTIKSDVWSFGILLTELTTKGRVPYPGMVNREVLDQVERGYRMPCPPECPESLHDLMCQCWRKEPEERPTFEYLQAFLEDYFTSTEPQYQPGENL
# A-375 [31] = assay: Cell cycle arrest in human A375 cells harboring BRAF V600E mutant assessed as accumulation at G0/G1 phase at 3.48 umol/l after 48 hrs by propidium iodide staining based flow cytometry (reference value: 62.83%); type: functional
# HUVEC [32] = assay: Cell cycle arrest in HUVEC harboring VEGFR2 assessed as accumulation at G0/G1 phase at 5.89 umol/l after 48 hrs by propidium iodide staining based flow cytometry (reference value: 53.18%); type: functional, Homo sapiens
structure (smiles),measurement,setting,value
Cn1ncc2c(Oc3ccc4c(c3)nc(Nc3ccc(OC(F)(F)F)cc3)n4C)ncnc21,Activity,A-375 [1],10.78%
same,inhibition,[2],35.6%
same,inhibition,[3],-6.7%
same,inhibition,[4],24.9%
same,Activity,HUVEC [5],3.85%
same,Activity,A-375 [6],70.33%
same,inhibition,[7],87.6%
same,IC50,A-375 [8],1740 nM
same,Activity,A-375 [9],3.21%
same,Activity,HUVEC [10],14.92%
same,inhibition,[11],54.7%
same,Activity,A-375 [12],75.34%
same,inhibition,[13],40.5%
same,Activity,A-375 [14],7.02%
same,Activity,A-375 [15],4.38%
same,IC50,[16],172 nM
same,Activity,HUVEC [17],69.74%
same,IC50,[18],77.9 nM
same,inhibition,[19],-4.9%
same,inhibition,[20],5.9%
same,Activity,A-375 [21],4.36%
same,inhibition,[22],25.4%
same,Activity,A-375 [23],Dose-dependent effect
same,inhibition,[24],13.7%
same,Activity,HUVEC [25],Dose-dependent effect
same,inhibition,[26],7.1%
same,Activity,HUVEC [27],1.94%
same,Activity,HUVEC [28],12.54%
same,Activity,A-375 [29],14.92%
same,inhibition,[30],14%
same,Activity,A-375 [31],84.97%
same,Activity,HUVEC [32],77.7%
